Source: ChEMBL document CHEMBL1151959, “Identification and biological evaluation of a series of 1H-benzo[de]isoquinoline-1,3(2H)-diones as hepatitis C virus NS5B polymerase inhibitors” (J Med Chem, 2009)
Converted amounts (≈) assume the structure as drawn. The source made the active and inactive calls. The rule behind the calls is not given here.

What was measured:
[1] = Cytotoxicity against human HuH7 cells by MTT assay; type: cell-based; details: Huh-7 cells
[2] = Inhibition of HCV1b BK NS5B Cdelta21 RNA dependent RNA polymerase; set-up: species or system Hepatitis C virus (isolate BK)
Procedure, shortened: (§1)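 Truncated ΔC21 NS5B RdRp from the HCV genotype 1b BK strain or the genotype 2b 2b.2 strain. Values are the mean of two or more experiments, with SD within 30% of the mean.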

[3] = tested on: Hepatitis C virus; assay: Antiviral activity against HCV1b Con1 infected in human Huh7 clone HBI10A cells expressing HEPREP 1b replicon by cell-ELISA assay; type: functional, organism-based, Hepacivirus hominis; details: isolate Con1, Huh-7
[4] = Inhibition of HCV2b.2 NS5B Cdelta21 RNA dependent RNA polymerase; set-up: species or system Hepacivirus hominis, 2b.2; procedure, shortened: as §1
[5] = target: RNA-directed RNA polymerase (Hepacivirus hominis, UniProt O39930, P495A); assay: Inhibition of HCV1b BK NS5B Cdelta21 RNA dependent RNA polymerase Thumb site 1 P495A mutant; set-up: species or system Hepatitis C virus (isolate BK)
[6] = target: RNA-directed RNA polymerase (Hepacivirus hominis, UniProt O39930, M414T); assay: Inhibition of HCV1b BK NS5B Cdelta21 RNA dependent RNA polymerase Palm site 1 and 2 M414T mutant; set-up: species or system Hepatitis C virus (isolate BK)
[7] = target: RNA-directed RNA polymerase (Hepacivirus hominis, UniProt O39930, M423K); assay: Inhibition of HCV1b BK NS5B Cdelta21 RNA dependent RNA polymerase Thumb site 2 M423K mutant; set-up: species or system Hepatitis C virus (isolate BK)
[8] = Inhibition of HCV1b BK NS5B Cdelta21 RNA dependent RNA polymerase Thumb site 2 R501E mutant; set-up: species or system Hepatitis C virus (isolate BK)
[9] = Inhibition of HCV1a RB5 NS5B Cdelta21 RNA dependent RNA polymerase; set-up: species or system Hepatitis C virus subtype 1a
[10] = tested on: Hepatitis C virus; assay: Antiviral activity against HCV1b BK infected in human Huh7 cells by replicon cell-ELISA assay; details: Huh-7
[11] = target: Genome polyprotein (GB virus-B, UniProt Q69422); assay: Inhibition of Hepatitis GB virus B NS5B RNA dependent RNA polymerase
[12] = tested on: Hepatitis C virus (isolate BK); assay: Inhibition of HCV1b BK NS5B Cdelta21 RNA dependent RNA polymerase in pre-elongation phase assessed as residual enzyme activity at 6.4 uM to 3 nM preincubated for 15 mins with polyA oligoU18 RNA in room temperature
Procedure, shortened: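 ΔC21-1b polymerase (20 nM) with polyA/oligoU18 RNA, preincubated 15 min at room temperature before compound addition or not preincubated. Compound titrated 3 nM to 6.4 μM. Residual activity measured.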

[13] = Cmax in rat at 3 mg/kg, po after 0.7 hrs; type: ADME, organism-based; set-up: dose 3 mg/kg, route oral; details: in vivo
[14] = tested on: Hepatitis C virus; assay: Antiviral activity against HCV1b Con1 infected in human Huh7 cells by replicon cell-ELISA assay; details: isolate Con1, Huh-7
[15] = Inhibition of HCV4a NS5B Cdelta21 RNA dependent RNA polymerase; set-up: species or system Hepatitis C virus subtype 4a
[16] = Solubility of the compound; type: physicochemical
[17] = tested on: Hepatitis C virus; assay: Antiviral activity against HCV1b BK infected in human H2B2 cells expressing HEPREP 2b replicon by cell-ELISA assay
[18] = Inhibition of HCV2a.4 NS5B Cdelta21 RNA dependent RNA polymerase; set-up: species or system Hepacivirus hominis, 2a.4
[19] = Elimination half life in rat at 3 mg/kg, iv; type: ADME, organism-based; set-up: dose 3 mg/kg, route intravenous; details: in vivo
[20] = tested on: Hepatitis C virus (isolate BK); assay: Inhibition of HCV1b BK NS5B Cdelta21 RNA dependent RNA polymerase in pre-elongation phase assessed as residual enzyme activity at 1 uM preincubated for 120 mins with polyA oligoU18 RNA in room temperature
Procedure, shortened: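 Preincubation time course: ΔC21-1b enzyme and polyA/oligoU18 RNA preincubated 0 to 120 min before adding compound at 1 μM. Residual polymerase activity measured.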

[21] = Volume of distribution at steady state in rat at 3 mg/kg, iv; type: ADME, organism-based; set-up: dose 3 mg/kg, route intravenous; details: in vivo, read-out: Vdss
[22] = AUC in rat at 3 mg/kg, po; type: ADME, organism-based; set-up: dose 3 mg/kg, route oral; details: plasma
Procedure, shortened: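 Single oral dose of 3 mg/kg given to rats. Compound concentrations were measured in plasma, and AUC was taken from the plasma exposure after oral dosing. The same rat study also included an iv administration arm.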

[23] = Inhibition of HIV reverse transcriptase; set-up: species or system Human immunodeficiency virus
[24] = Inhibition of HCV3a.7 NS5B Cdelta21 RNA dependent RNA polymerase; set-up: species or system Hepacivirus hominis, 3a.7
[25] = Inhibition of HCV6a NS5B Cdelta21 RNA dependent RNA polymerase; set-up: species or system Hepatitis C virus subtype 6a
Procedure, shortened: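 Purified ΔC21-truncated NS5B RNA-dependent RNA polymerase from HCV genotype 6a, run alongside enzymes from the other major genotypes. Each value is the mean of two or more separate experiments, with SD within ±30% of the mean.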

[26] = Inhibition of Bovine viral diarrhea virus 1 RNA-dependent RNA polymerase
[27] = Lipophilicity, log D of the compound; type: physicochemical; details: octanol/water
[28] = Oral bioavailability in rat at 3 mg/kg; type: ADME, organism-based; details: in vivo
[29] = tested on: Hepatitis C virus; assay: Antiviral activity against HCV H77-1a infected in human Huh7 cells by replicon cell-ELISA assay; details: genotype 1a H77, Huh-7
[30] = tested on: Hepatitis C virus (isolate BK); assay: Inhibition of HCV1b BK NS5B Cdelta21 RNA dependent RNA polymerase in pre-elongation phase assessed as residual activity at 1 uM to 0.1 nM preincubated for 5 mins with polyA oligoU18 RNA in room temperature in presence of heparin
Procedure, shortened: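 Single-cycle conditions: ΔC21-1b enzyme and polyA/oligoU18 RNA preincubated 5 min, then compound added from 0.1 nM to 1 μM. Elongation started with 3H-UTP plus heparin (50 ng/μL) to trap free enzyme. Residual polymerase activity measured.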

[31] = Inhibition of DNA polymerase 1 Klenow fragment
[32] = tested on: Hepatitis C virus; assay: Antiviral activity against HCV 2b.2 infected in human Huh7 cells by replicon cell-ELISA assay; details: 2b.2, Huh-7
[33] = Clearance in rat at 3 mg/kg, iv; type: ADME, organism-based; set-up: dose 3 mg/kg, route intravenous; details: in vivo

CNCCNc1ccc2c3c(cccc13)C(=O)N(c1cccc(Br)c1)C2=O
CC50 [1]: 1500 nM | IC50 [2]: 130 nM | EC50 [3]: 2000 nM | IC50 [4]: 400 nM

O=C1c2cccc3c(NC4CCCCC4)ccc(c23)C(=O)N1c1cccc(Br)c1
CC50 [1]: > 50000 nM | IC50 [2]: 66 nM | EC50 [3]: > 50000 nM | IC50 [4]: 120 nM

CCNc1ccc2c3c(cccc13)C(=O)N(c1cccc(Br)c1)C2=O
IC50 [2]: 29 nM | IC50 [4]: 185 nM

CN(CCO)c1ccc2c3c(cccc13)C(=O)N(c1cccc(Br)c1)C2=O
IC50 [2]: 500 nM | IC50 [4]: 1800 nM

O=C1c2ccc(NCCO)c3cccc(c23)CN1c1cccc(Br)c1
IC50 [2]: 850 nM | IC50 [4]: 3500 nM

CC(C)N(c1cc(-c2ccccc2)sc1C(=O)O)C(=O)[C@H]1CC[C@H](C)CC1
CC50 [1]: > 50000 nM | IC50 [5]: 40 nM | IC50 [2]: 9 nM | IC50 [6]: 16 nM | IC50 [7]: > 500 nM | EC50 [3]: 1400 nM | IC50 [8]: 100 nM | IC50 [4]: > 10000 nM

CC(C)CNc1ccc2c3c(cccc13)C(=O)N(c1cccc(Br)c1)C2=O
CC50 [1]: > 50000 nM | IC50 [2]: 130 nM | EC50 [3]: 11000 nM | IC50 [4]: 90 nM

COCCNc1ccc2c3c(cccc13)C(=O)N(c1cccc(Br)c1)C2=O
IC50 [2]: 24 nM | IC50 [4]: 124 nM

O=C1c2cccc3c(NCCO)ccc(c23)C(=O)N1c1cccc(Br)c1
IC50 [9]: 64 nM | CC50 [1]: 76000 nM | EC50 [10]: 4600 nM | IC50 [11]: > 50000 nM | Activity [12]: inactive | Cmax [13]: 4 µM | EC50 [14]: 6400 nM | IC50 [15]: 540 nM | solubility [16]: 0.44 µg/mL (≈ 1.07 µM) | EC50 [17]: 11000 nM | IC50 [18]: 770 nM | half-life [19]: 42 min | Activity [20]: inactive | Vd [21]: 1.1 L/kg | AUC [22]: 9.7 µM·h | IC50 [23]: > 50000 nM | IC50 [24]: 760 nM | IC50 [25]: 490 nM | IC50 [26]: > 50000 nM | logD [27]: 3.45 | IC50 [4]: 180 nM | bioavailability [28]: 83% | EC50 [29]: 4700 nM | Activity [30]: Active | IC50 [31]: > 50000 nM | EC50 [32]: 11100 nM | clearance [33]: 12 mL/min/kg

O=C1c2cccc3cccc(c23)C(=O)N1c1cccc(Br)c1
IC50 [2]: > 50000 nM | IC50 [4]: > 50000 nM

NS(=O)(=O)c1cccc(N2C(=O)c3cccc4c(NCCO)ccc(c34)C2=O)c1
CC50 [1]: > 50000 nM | IC50 [2]: 1600 nM | EC50 [3]: > 50000 nM | IC50 [4]: > 50000 nM

O=C1c2cccc3c(NC4CCN(Cc5ccccc5)CC4)ccc(c23)C(=O)N1c1cccc(Br)c1
CC50 [1]: 5200 nM | IC50 [2]: < 14 nM | EC50 [3]: 2200 nM | IC50 [4]: 43 nM

OCCNc1ccc2c3c(cccc13)CN(c1cccc(Br)c1)C2
IC50 [2]: > 50000 nM | IC50 [4]: > 50000 nM

Nc1ccc2c3c(cccc13)C(=O)N(c1cccc(Br)c1)C2=O
IC50 [2]: 190 nM | IC50 [4]: 300 nM

O=C1c2cccc3c(NCCO)ccc(c23)C(=O)N1c1ccccc1
IC50 [2]: 1700 nM | IC50 [4]: > 50000 nM

O=C1c2cccc3c(NC4CCNCC4)ccc(c23)C(=O)N1c1cccc(Br)c1
CC50 [1]: 3500 nM | IC50 [2]: 30 nM | EC50 [3]: 1900 nM | IC50 [4]: 120 nM

O=C1c2cccc3c(N[C@H]4CC[C@@H](C(=O)O)CC4)ccc(c23)C(=O)N1c1cccc(Br)c1
CC50 [1]: > 50000 nM | IC50 [2]: 42 nM | EC50 [3]: 3800 nM | IC50 [4]: 110 nM
